From PubChem
Tb hexokinase: Trypanosoma brucei hexokinase 1 inhibitors, primary screen, biochemical, G6PDH-coupled NADH absorbance, MLSCN library | hexokinase 1 [Trypanosoma brucei] | recombinant TbHK1, G6PDH-coupled NADH A340 | inhibition, % at 10 µM | 220,000 tested, 0.11% active | AID 1430, 2008;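 active = inhibition of 50% or more in the single-dose primary screen; inactive = inhibition below 50%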
p97 inhibitor: inhibitors of human p97 ATPase, primary screen, biochemical | inhibition, % at 8 µM | AID 1481, 2009 | Transitional endoplasmic reticulum ATPase (Homo sapiens), P55072 | recombinant p97 ATPase, Kinase-Glo ATP luminescence, 3 h | 220,000 tested, 0.42% active; in the data active = inhibition above about 15%;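 also: 0% = DMSO vehicle and 100% = wells lacking enzyme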
DTT redox prof: compounds producing H2O2 with reducing agent – biochemical, NIH compound library profiling, artefact control for MLSCN library redox annotation, primary screen; DTT-dependent redox cycling H2O2, phenol red/HRP absorbance; 100% = 100 µM peroxide control, 0% = buffer; activation, % at 10 µM; 200,000 tested, 0.03% active;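 active = activation of at least 50% relative to the plate's high and low controls in the primary single-dose screen; inactive = activation below 50%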;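 also: compound incubated with DTT at 0.8 mM final as the reducing agent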
PMI act satM6P: human PMI activators, high substrate, primary screen, biochemical, fluorescence intensity, near-saturating mannose 6-phosphate; Mannose-6-phosphate isomerase (Homo sapiens), P34949; coupled PMI enzyme assay, resazurin fluorescence, 20 min; active compounds read high; 1 = untreated enzyme, 0 = substrate-free blank; activation factor at 20 µM; 190,000 tested, 0.34% active;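 active = activation factor of 2 or more at 20 µM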
Target sequence (P34949 whole entry, looked up): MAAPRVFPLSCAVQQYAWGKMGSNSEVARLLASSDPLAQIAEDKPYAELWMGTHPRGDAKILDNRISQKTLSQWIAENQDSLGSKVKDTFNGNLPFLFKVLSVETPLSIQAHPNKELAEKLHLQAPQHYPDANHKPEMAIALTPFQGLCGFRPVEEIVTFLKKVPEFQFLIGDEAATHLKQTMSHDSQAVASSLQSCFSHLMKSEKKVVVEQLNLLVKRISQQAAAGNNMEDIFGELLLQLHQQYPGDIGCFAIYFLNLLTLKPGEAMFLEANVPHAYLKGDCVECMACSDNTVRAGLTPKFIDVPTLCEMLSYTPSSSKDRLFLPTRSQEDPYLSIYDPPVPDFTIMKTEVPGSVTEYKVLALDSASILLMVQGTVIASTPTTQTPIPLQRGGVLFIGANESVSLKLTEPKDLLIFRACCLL
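Test system – human PMI in coupled enzyme assay · Timing – 20 min incubation at room temperature · Detection – Diaphorase-driven resazurin-to-resorufin fluorescence, excitation 544, emission 590 nm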
PMI act: activators of human PMI, primary screen, biochemical, fluorescence intensity, near-Km mannose 6-phosphate. activation factor at 20 µM. Mannose-6-phosphate isomerase (Homo sapiens), P34949. AID 1214, 2008. purified human PMI, coupled resazurin fluorescence, 20 min; active compounds read high; 1 = vehicle control, 0 substrate-free wells. 190,000 tested, 0.005% active;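 active = activation factor of 2 or more at 20 µM, relative to plate controls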
G6PDH counter: L. mesenteroides G6PDH inhibitors, counter-screen for G6PDH-coupled screening assays, biochemical, Leuconostoc mesenteroides enzyme; glucose-6-phosphate dehydrogenase [Leuconostoc mesenteroides]; Purified L. mesenteroides G6PDH, diaphorase/resazurin coupled fluorescence, 45 min; inhibition, % at 5 µM; 200,000 tested, 0.12% active; in the data active = inhibition above about 50%
* marks the source's active call; other numbers are inactive results. Sampled rows, rich in hits. Any-hit rate of the full collection: about 0.91%.

What do the screens show for `Cc1ccc(OC(=O)CCC(=O)NC(C)c2ccccc2)cc1` (stereo not given)?
Tb hexokinase: -1; p97 inhibitor: -6; DTT redox prof: -1; PMI act satM6P: 0.8; PMI act: 0.9; G6PDH counter: 21

How did Cc1ccc(S(=O)(=O)c2ccc(NN)cc2)cc1 do in these assays?
Tb hexokinase: 0; p97 inhibitor: 1; DTT redox prof: -1; PMI act satM6P: 2.5*; PMI act: 1.8; G6PDH counter: 2

Results for O=C1CC(NNc2ccccc2)C(=O)N1c1ccccc1 (stereo not given) ?
Tb hexokinase: 10; p97 inhibitor: -1; DTT redox prof: 0; PMI act satM6P: 2.5*; PMI act: 1.7; G6PDH counter: 14

How did CCOc1ccc(C(=O)OCC(=O)NC(C)C)cc1 do in these assays?
Tb hexokinase: 0; p97 inhibitor: 3; DTT redox prof: 0; PMI act satM6P: 1; PMI act: 1; G6PDH counter: 2

What do the screens show for `CCCc1nc2ccccc2n2cc3c(=O)n(C)c(=O)n(C)c3c12`?
Tb hexokinase: -6; p97 inhibitor: 4; DTT redox prof: 0

What do the screens show for `O=C(Nc1ccc(Cl)cc1)ON=C1CCCC1`?
Tb hexokinase: 30; p97 inhibitor: 6; DTT redox prof: 0; PMI act satM6P: 0.8; PMI act: 0.8; G6PDH counter: 0

Results for CCN(c1ccccc1)S(=O)(=O)c1ccc(OC)c(NC(=O)Cn2cnc3c2c(=O)n(C)c(=O)n3C)c1 ?
Tb hexokinase: -4; p97 inhibitor: 3; DTT redox prof: -1; PMI act satM6P: 1; PMI act: 1; G6PDH counter: 6

How did COC(=O)N/N=C/c1cn(Cc2ccccc2Cl)c2ccccc12 do in these assays?
Tb hexokinase: 32; p97 inhibitor: 3; DTT redox prof: 1; PMI act satM6P: 0.8; PMI act: 0.8; G6PDH counter: -12

What do the screens show for `O=C1NN=C(CSc2n[nH]c(=S)s2)CS1`?
Tb hexokinase: -6; p97 inhibitor: 13; DTT redox prof: 0; PMI act satM6P: 2.1*; PMI act: 0.9; G6PDH counter: 1

How did Oc1ccc(/C(Cc2ccc3ccccc3n2)=N\Nc2ccccc2)c(O)c1 do in these assays?
Tb hexokinase: -16; p97 inhibitor: 5; DTT redox prof: 1; PMI act satM6P: 2.3*; PMI act: 1.7; G6PDH counter: 4

Results for COn1c(C)c(C)c2c3nonc3ccc21 ?
Tb hexokinase: -13; p97 inhibitor: 19*

Results for Cc1ccc(N2C(=O)[C@@H]3[C@H](C2=O)C2CCCN2[C@@H]3C(=O)c2ccccc2)cc1 (stereo not given in full) ?
Tb hexokinase: -1; p97 inhibitor: 1; DTT redox prof: -1; PMI act satM6P: 2*; PMI act: 1.5; G6PDH counter: 3

What do the screens show for `Cc1ccc2cccc(OC(=O)/C=C\c3ccccc3)c2n1`?
Tb hexokinase: 2; p97 inhibitor: -6; DTT redox prof: -1; PMI act satM6P: 0.4; PMI act: 0.6; G6PDH counter: 51*

How did CCOC(=O)Cc1cc(=O)n(-c2nc3ccccc3s2)[nH]1 do in these assays?
Tb hexokinase: -1; p97 inhibitor: 2; DTT redox prof: 0; PMI act satM6P: 2.4*; PMI act: 1.7; G6PDH counter: 3

What do the screens show for `CC(C)C(=O)NC(=S)Nc1ccccn1`?
Tb hexokinase: -2; p97 inhibitor: 20*; DTT redox prof: 2; PMI act satM6P: 1.1; PMI act: 1.1; G6PDH counter: 9

What do the screens show for `O=C(NCCCn1ccnc1)C1CC2CCC1C2` (stereo not given)?
Tb hexokinase: -5; p97 inhibitor: -8; DTT redox prof: 1; PMI act satM6P: 1.1; PMI act: 1; G6PDH counter: -4

How did S=C(Nc1ccc2nc(-c3ccccn3)c(-c3ccccn3)nc2c1)N1CCOCC1 do in these assays?
Tb hexokinase: 10; p97 inhibitor: 0; DTT redox prof: -1; PMI act satM6P: 1.1; PMI act: 1.1; G6PDH counter: 53*

What do the screens show for `CC/C(=N/Nc1ccccc1)c1cnnc(-c2ccccc2)n1`?
Tb hexokinase: 13; p97 inhibitor: -3; DTT redox prof: -1; PMI act satM6P: 2.9*; PMI act: 1.9; G6PDH counter: -2

What do the screens show for `Cc1ccc(NC2CC(=O)N(c3ccc(C)cc3)C2=O)cc1` (stereo not given)?
Tb hexokinase: -5; p97 inhibitor: 1; DTT redox prof: 0; PMI act satM6P: 1; PMI act: 1.1; G6PDH counter: 7

How did N#Cc1cc([N+](=O)[O-])cnc1NCC(O)CO (stereo not given) do in these assays?
Tb hexokinase: -40; p97 inhibitor: 2; DTT redox prof: -10; PMI act satM6P: 1.1; PMI act: 1.1; G6PDH counter: 10

Results for C=CCNc1nc(=S)[nH]c2cc(OC)c(OC)cc12 ?
Tb hexokinase: -4; p97 inhibitor: 5; DTT redox prof: -2; PMI act satM6P: 1; PMI act: 1; G6PDH counter: -8

What do the screens show for `Oc1ccc(/C(Cc2ccccn2)=N\Nc2ccccc2)c(O)c1`?
Tb hexokinase: -18; p97 inhibitor: 7; DTT redox prof: -1; PMI act satM6P: 2.5*; PMI act: 1.6; G6PDH counter: -1

Results for COc1cc(Cl)cc(C(=O)O)c1OCC(=O)O ?
Tb hexokinase: -2; p97 inhibitor: 3; DTT redox prof: 0; PMI act satM6P: 1; PMI act: 1; G6PDH counter: 16

Results for Cc1ccc(C2=NNC(c3cccc(F)c3)S2)cc1 (stereo not given) ?
Tb hexokinase: -4; p97 inhibitor: -1; DTT redox prof: 0; PMI act satM6P: 2.1*; PMI act: 1.7; G6PDH counter: -2
